According to ChEMBL document CHEMBL1128174, “Enhanced D1 affinity in a series of piperazine ring substituted 1-piperazino-3-arylindans with potential atypical antipsychotic activity” (J Med Chem, 1995):
Several values for one entry are separate records, joined by “and”; a condition that tells them apart may be missing. Identical values can stand only once.

Key:
D(2) dopamine receptor = D(2) dopamine receptor (Rattus norvegicus, UniProt P61169); experiment: Binding affinity against dopamine receptor D2
D(1A) dopamine receptor = D(1A) dopamine receptor (Rattus norvegicus, UniProt P18901); experiment: Binding affinity for dopamine receptor D1, activity is expressed as IC50 values.
Mus musculus = organism: Mus musculus; experiment: Antagonism of methyl phenidate-induced gnawing behavior in mice; format: functional
Procedure, shortened: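 Test compound given ip (or sc) 2 h before methyl phenidate (60 mg/kg); mice housed in pairs on corrugated cardboard in gnawing cages, 5–9 pairs per dose.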

Rattus norvegicus [1] = organism: Rattus norvegicus; experiment: Cataleptogenic effect in rats; format: functional
Procedure, shortened: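 Rats scored on a vertical wire grid hourly 1–6 h after dosing; catalepsy counted when immobility lasted at least 15 s.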

Rattus norvegicus [2] = organism: Rattus norvegicus; experiment: In vitro inhibition of [3H]5-HT uptake in rat brain (minus pons, medulla oblongata and cerebellum) homogenates.; format: functional
Rattus norvegicus [3] = organism: Rattus norvegicus; experiment: In vitro inhibition of [3H]NE uptake in rat occipital lobe (plus temporal cortex) homogenates.; format: functional
Rattus norvegicus [4] = organism: Rattus norvegicus; experiment: In vitro inhibition of [3H]dopamine uptake in rat corpus striatum homogenates.; format: functional
[5] = molecular target: 5-hydroxytryptamine receptor 2A (Rattus norvegicus, UniProt P14842); experiment: Binding affinity for 5-hydroxytryptamine 2A receptor, activity is expressed as IC50 values.
[6] = Rattus norvegicus, read-out: ED50
[7] = Rattus norvegicus, Corpus striatum

5-hydroxytryptamine receptor 2A, sequence (P14842 whole entry): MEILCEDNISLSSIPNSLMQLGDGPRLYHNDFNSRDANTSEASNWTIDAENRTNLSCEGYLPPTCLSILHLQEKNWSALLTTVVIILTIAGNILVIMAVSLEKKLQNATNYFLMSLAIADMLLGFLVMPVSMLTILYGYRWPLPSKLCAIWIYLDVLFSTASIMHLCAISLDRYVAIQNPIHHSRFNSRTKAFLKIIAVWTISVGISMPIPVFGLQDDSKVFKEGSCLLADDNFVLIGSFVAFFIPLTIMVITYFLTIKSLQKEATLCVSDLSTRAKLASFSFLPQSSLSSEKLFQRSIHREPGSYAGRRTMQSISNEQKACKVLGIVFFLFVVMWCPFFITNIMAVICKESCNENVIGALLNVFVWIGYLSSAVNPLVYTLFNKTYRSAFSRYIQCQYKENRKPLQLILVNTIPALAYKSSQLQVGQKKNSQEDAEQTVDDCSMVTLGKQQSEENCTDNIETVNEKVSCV
D(1A) dopamine receptor, sequence (P18901 whole entry): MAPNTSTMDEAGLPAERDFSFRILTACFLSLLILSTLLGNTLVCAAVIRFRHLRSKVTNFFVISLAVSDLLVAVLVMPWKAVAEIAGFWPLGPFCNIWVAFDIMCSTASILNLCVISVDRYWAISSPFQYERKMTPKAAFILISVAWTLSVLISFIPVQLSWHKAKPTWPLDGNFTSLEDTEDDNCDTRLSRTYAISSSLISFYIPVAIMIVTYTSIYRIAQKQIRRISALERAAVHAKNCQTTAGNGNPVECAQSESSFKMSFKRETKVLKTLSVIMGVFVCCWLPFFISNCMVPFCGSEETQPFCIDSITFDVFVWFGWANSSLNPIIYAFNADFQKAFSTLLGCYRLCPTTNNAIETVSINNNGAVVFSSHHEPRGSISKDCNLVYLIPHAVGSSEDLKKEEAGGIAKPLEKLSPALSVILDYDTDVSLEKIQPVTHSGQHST
D(2) dopamine receptor, sequence (P61169 whole entry): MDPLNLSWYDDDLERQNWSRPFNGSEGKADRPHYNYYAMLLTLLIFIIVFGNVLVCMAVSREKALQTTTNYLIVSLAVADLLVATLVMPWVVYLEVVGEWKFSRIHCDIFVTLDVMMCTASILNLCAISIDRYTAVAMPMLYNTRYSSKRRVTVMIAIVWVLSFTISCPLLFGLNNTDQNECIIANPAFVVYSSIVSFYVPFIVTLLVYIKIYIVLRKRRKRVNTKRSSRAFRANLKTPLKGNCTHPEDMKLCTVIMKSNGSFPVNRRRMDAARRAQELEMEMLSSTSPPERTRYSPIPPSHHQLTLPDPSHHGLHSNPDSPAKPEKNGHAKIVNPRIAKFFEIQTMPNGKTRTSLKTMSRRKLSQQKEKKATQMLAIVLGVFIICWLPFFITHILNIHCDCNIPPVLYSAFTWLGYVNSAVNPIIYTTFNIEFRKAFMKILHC

SMILES | IC50 (D(2) dopamine receptor) | IC50 (D(1A) dopamine receptor) | ED50 (Mus musculus; Mus musculus, read-out: ED50) | ED50 (Rattus norvegicus [1]; [6]) | also measured
Cc1ccc2c(c1)C(N1CCN(C)CC1)CC2c1ccc(F)cc1 (stereo unspecified) | 13 nM | 38 nM |  |  | 
Cc1ccc2c(c1)C(N1CCNC(C)(C)C1)CC2c1ccc(F)cc1 (stereo unspecified) |  |  | 33 µmol/kg | > 29 µmol/kg | 
OCCN1CCN(C2CC(c3ccc(F)cc3)c3cccc(Cl)c32)CC1 (stereo unspecified) |  | 130 nM |  |  | 
Cc1ccc2c(c1)C(N1CCN(CCO)CC1)CC2c1ccc(F)cc1 (stereo unspecified) | 23 nM | 51 nM |  |  | 
CC(C)N1CCN(C2CC(c3ccc(F)cc3)c3ccc(Cl)cc32)CC1(C)C (single isomer, unassigned; (+)) |  | 52 nM |  |  | IC50 (Rattus norvegicus [2]): 2600 nM; IC50 (Rattus norvegicus [3]): 100 nM; IC50 (Rattus norvegicus [4]): 20 nM
Fc1ccc(C2CC(N3CCN4CCCCC4C3)c3cc(Cl)ccc32)cc1 (stereo unspecified) |  |  | 14 µmol/kg | 4.1 µmol/kg | 
CN1CCN(C2CC(c3ccc(F)cc3)c3ccc(C(F)(F)F)cc32)CC1 (stereo unspecified) | 8.1 nM | 17 nM |  |  | 
CN1CCN(C2CC(c3cccc(F)c3)c3ccc(Cl)cc32)CC1(C)C (stereo unspecified) |  |  | > 33 µmol/kg | > 33 µmol/kg | 
CC1(C)CN(C2CC(c3ccc(F)cc3)c3ccc(C(F)(F)F)cc32)CCN1 (stereo unspecified) |  |  | 2.7 µmol/kg | > 51 µmol/kg | IC50 [5]: 7.5 nM
COc1ccc2c(c1)C(N1CCN(CCO)CC1)CC2c1ccc(F)cc1 (stereo unspecified) | 86 nM | 210 nM |  |  | 
CS(=O)(=O)c1ccc2c(c1)C(N1CCN(CCO)CC1)CC2c1ccc(F)cc1 (stereo unspecified) | 42 nM | 690 nM |  |  | 
CN1CCN(C2CC(c3ccc(F)cc3)c3ccc(Br)cc32)CC1(C)C (stereo unspecified) |  |  | 1.5 µmol/kg | 9.4 µmol/kg | 
CN1CCN(C2CC(c3ccc(F)cc3)c3c(Cl)cccc32)CC1(C)C (stereo unspecified) |  |  | > 36 µmol/kg |  | 
CC1(C)CN(C2CC(c3ccc(F)cc3)c3ccc(Cl)cc32)CCN1 (single isomer, unassigned; (+)) | 12000 nM | 1100 nM |  |  | IC50 [5]: 3600 nM; IC50 (Rattus norvegicus [2]): > 100 nM; IC50 (Rattus norvegicus [3]): 290 nM; IC50 (Rattus norvegicus [4]): 29 nM
CN1CCN(C2CC(c3ccccc3)c3ccc(Cl)cc32)CC1 (stereo unspecified) | 61 nM | 16 nM |  |  | 
CC(C)N1CCN(C2CC(c3ccc(F)cc3)c3ccc(Cl)cc32)CC1(C)C (single isomer, unassigned; (-)) |  | 0.66 nM |  |  | ED50 (Mus musculus): 0.76 µM/kg; ED50 (Rattus norvegicus [1]): 7.1 µM/kg; IC50 (Rattus norvegicus [2]; Rattus norvegicus): 3500 nM; IC50 (Rattus norvegicus [3]): 5600 nM; IC50 (Rattus norvegicus [4]): 1300 nM
CN1CCN(C2CC(c3ccc(F)cc3)c3ccccc32)CC1(C)C (stereo in doubt; 39) | 29 nM | 3 nM | 12 µmol/kg | > 70 µmol/kg | IC50 [5]: 5.1 nM
CCC1(CC)CN(C2CC(c3ccc(F)cc3)c3ccc(Cl)cc32)CCN1C (stereo unspecified) |  |  | > 81 µmol/kg | > 20 µmol/kg | 
CN1CCN(C2CC(c3ccc(F)cc3)c3cccc(Cl)c32)CC1(C)C (stereo unspecified) |  |  | > 41 µmol/kg | > 41 µmol/kg | 
CC1CN(C2CC(c3ccc(F)cc3)c3ccc(Cl)cc32)C(C)CN1C (stereo unspecified) | 41 nM | 19 nM | > 66 µmol/kg | > 33 µmol/kg | 
CN1CCN(C2CC(c3ccc(F)cc3)c3ccc(Cl)cc32)CC12CCC2 (stereo unspecified) |  |  | 1 µmol/kg | 69 µmol/kg | 
CC1(C)CN(C2CC(c3ccsc3)c3ccc(Cl)cc32)CCN1 (stereo in doubt; 54) |  |  |  |  | ED50 (Mus musculus): 6.5 µM/kg; ED50 (Rattus norvegicus [1]): >35 µM/kg
CC1CN(C2CC(c3ccc(F)cc3)c3ccc(Cl)cc32)CC(C)N1C (stereo unspecified) | 120 nM | 13 nM | 53 µmol/kg | > 36 µmol/kg | 
CC1(C)CN(C2CC(c3ccc(F)cc3)c3ccc(Cl)cc32)CCN1CCO (stereo unspecified) |  |  | 0.34 µmol/kg | 3.7 µmol/kg | 
OCCN1CCN(C2CC(c3ccc(F)cc3)c3ccc(Cl)cc32)CC12CCCC2 (stereo in doubt; 35) | 13 nM | 1.9 nM |  |  | ED50 (Mus musculus): 1.6 µM/kg; ED50 (Rattus norvegicus [1]): 14 µM/kg

SMILES | IC50 (D(2) dopamine receptor) | IC50 (D(1A) dopamine receptor) | ED50 (Mus musculus; Mus musculus, read-out: ED50) | ED50 (Rattus norvegicus [1]; [6]) | also measured
CC1(C)CN(C2CC(c3ccc(F)cc3)c3ccc(Cl)cc32)CCN1CCCO (stereo unspecified) | 21 nM | 1.1 nM |  | < 17 µmol/kg | 
CC1(C)CN(C2CC(c3ccsc3)c3ccc(Cl)cc32)CCN1 (stereo in doubt; (+)-54) | 6700 nM | 440 nM |  |  | IC50 [5]: 1100 nM; IC50 (Rattus norvegicus [2]): 2000 nM; IC50 (Rattus norvegicus [3]): 73 nM; IC50 (Rattus norvegicus [4]): 27 nM
CN1CCN(C2CC(c3ccc(F)cc3)c3ccc(Cl)cc32)CC1(C)C (stereo in doubt; (-)-28) |  | 0.68 nM | 0.48 µmol/kg |  | IC50 [5]: 1.1 nM; ED50 (Rattus norvegicus [1]): 9.8 µM/kg; IC50 (Rattus norvegicus [2]): 7200 nM; IC50 (Rattus norvegicus [3]): 6500 nM; IC50 (Rattus norvegicus [4]): 3200 nM
CN1CCN(C2CC(c3ccc(F)cc3)c3ccc(Cl)cc32)CC1(C)C (stereo in doubt; (+)-28) |  | 620 nM |  |  | IC50 (Rattus norvegicus [2]): > 1000 nM; IC50 (Rattus norvegicus [3]): 68 nM; IC50 (Rattus norvegicus [4]): 16 nM
CN1CCN(C2CC(c3ccc(F)cc3)c3ccc(F)cc32)CC1 (stereo unspecified) |  |  |  |  | IC50 (Rattus norvegicus [2]): 610 nM and 3900 nM
CN1CCN(C2CC(c3ccccc3F)c3ccc(Cl)cc32)CC1(C)C (stereo unspecified) |  |  | 34 µmol/kg | > 33 µmol/kg | 
Cc1ccc2c(c1)C(N1CCN(C)C(C)(C)C1)CC2c1ccc(F)cc1 (stereo unspecified) |  |  | 1.4 µmol/kg | 33 µmol/kg | 
CC(C)c1ccc2c(c1)C(N1CCN(CCO)CC1)CC2c1ccc(F)cc1 (stereo unspecified) | 14 nM | 66 nM |  |  | 
OCCN1CCN(C2CC(c3ccc(F)cc3)c3ccc(Cl)cc32)CC12CCCC2 (single isomer, unassigned; (+)) |  | 51 nM |  |  | IC50 (Rattus norvegicus [2]; Rattus norvegicus): 2400 nM; IC50 (Rattus norvegicus [3]; Rattus norvegicus): 440 nM; IC50 (Rattus norvegicus [4]; [7]): 120 nM
OCCN1CCN(C2CC(c3ccc(F)cc3)c3ccc(Cl)cc32)CC12CCCC2 (stereo in doubt; (-)-35) | 5 nM | 1 nM |  |  | ED50 (Mus musculus): 0.49 µM/kg; ED50 (Rattus norvegicus [1]): 2.7 µM/kg
OCCN1CCN(C2CC(c3ccc(F)cc3)c3ccc(F)cc32)CC1 (stereo unspecified) | 82 nM | 16 nM |  |  | 
CN1CCN(C2CC(c3ccc(F)cc3)c3ccc(Cl)cc32)CC1(C)C (stereo in doubt; 28) |  | 1.3 nM |  |  | IC50 [5]: 2.1 nM; ED50 (Mus musculus): 0.65 µM/kg; ED50 (Rattus norvegicus [1]): 25 µM/kg
CN1CCN(C2CC(c3ccc(Cl)cc3)c3ccc(Cl)cc32)CC1(C)C (stereo unspecified) | 63 nM | 34 nM | > 69 µmol/kg |  | IC50 [5]: 32 nM
CN1CCN(C2CC(c3ccc(F)cc3)c3ccc(Cl)cc32)CC12CCCC2 (single isomer, unassigned; (+)) |  | 6.6 nM |  |  | IC50 (Rattus norvegicus [2]; Rattus norvegicus): 1800 nM; IC50 (Rattus norvegicus [3]; Rattus norvegicus): 690 nM; IC50 (Rattus norvegicus [4]; [7]): 150 nM
CN1CCN(C2CC(c3ccc(F)cc3)c3ccc(Cl)cc32)CC12CCCC2 (stereo in doubt; 34) |  | 0.85 nM | 1.7 µmol/kg | 42 µmol/kg | 
OCCN1CCN(C2CC(c3ccc(F)cc3)c3ccc(C(F)(F)F)cc32)CC1 (stereo unspecified) | 10 nM | 23 nM |  |  | 
OCCN1CCN(C2CC(c3ccccc3)c3ccccc32)CC1 (stereo unspecified) | 2800 nM | 730 nM |  |  | 
CN1CCN(C2CC(c3ccc(F)cc3)c3ccc(Cl)cc32)CC12CCCC2 (stereo in doubt; (-)-34) |  | 0.96 nM |  |  | ED50 (Mus musculus): 1.2 µM/kg; ED50 (Rattus norvegicus [1]): 31 µM/kg
CN1CCN(C2CC(c3ccccc3)c3ccccc32)CC1(C)C (stereo unspecified) |  |  | > 36 µmol/kg | > 36 µmol/kg | 
CC(C)N1CCN(C2CC(c3ccc(F)cc3)c3ccc(Cl)cc32)CC1(C)C (stereo in doubt; 29) |  | 0.82 nM |  | 6.9 µmol/kg | ED50 (Mus musculus): 1.6 µM/kg
CC1CN(C2CC(c3ccc(F)cc3)c3ccc(Cl)cc32)CCN1C (stereo unspecified) |  |  | 0.27 µmol/kg | 9.3 µmol/kg | 
CSc1ccc2c(c1)C(N1CCN(CCO)CC1)CC2c1ccc(F)cc1 (stereo unspecified) | 13 nM | 39 nM |  |  | 
CN1CCN(C2CC(c3ccc(F)cc3)c3ccc(Cl)cc32)CC12CCCCC2 (stereo unspecified) |  |  | > 80 µmol/kg |  | 
CN1CCN(C2=Nc3cc(Cl)ccc3Nc3ccccc32)CC1 [CLOZAPINE] |  |  | 98 µmol/kg | > 120 µmol/kg | 
CN1CCN(C2CC(c3ccc(F)cc3)c3ccc(C(F)(F)F)cc32)CC1(C)C (stereo unspecified) |  |  | 0.99 µmol/kg | 5.2 µmol/kg | 
